ChEMBL document CHEMBL1151461, “Madurahydroxylactone derivatives as dual inhibitors of human immunodeficiency virus type 1 integrase and RNase H” (Antimicrob Agents Chemother, 2008)

Tests used:
[1] = target: Human immunodeficiency virus type 1 integrase (Human immunodeficiency virus 1, UniProt Q7ZJM1); experiment: Inhibition of HIV1 recombinant integrase by electrochemiluminescent-based high-throughput strand transfer assay
Outline: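 Biotinylated, 3′-end-preprocessed donor DNA incubated 30 min at 37°C with 250 nM recombinant integrase; compound added, strand transfer started with ruthenium-labeled duplex target DNA, 60 min at 37°C; electrochemiluminescence read. IC50 as mean ± SD of ≥3 independent experiments, or single experiment where footnoted.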

[2] = Inhibition of HIV1 RNase H by FRET high-throughput assay; set-up: species or system Human immunodeficiency virus 1
Outline: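 3′-fluorescein/5′-DABCYL RNA/DNA hybrid (0.16 nM) preincubated with compound; reaction started with 7.5 nM HIV-1 RNase H, 30 min at room temperature, EDTA quench, fluorescence intensity read. IC50 as mean ± SD of ≥3 independent experiments, or single experiment where footnoted.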

[3] = tested on: Human immunodeficiency virus 1; experiment: Selectivity, ratio of IC50 for HIV1 recombinant integrase to IC50 for HIV1 RNase H
[4] = tested on: Human immunodeficiency virus 1; experiment: Selectivity, ratio of IC50 for HIV1 RNase H to IC50 for HIV1 recombinant integrase
Outline: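 Ratio of the IC50s from two assays run on the same compounds. Integrase: a biotinylated 3′-preprocessed donor DNA was preincubated 30 min at 37°C with 250 nM recombinant HIV-1 integrase. Compound was then added, ruthenium-labelled target DNA started strand transfer, 60 min at 37°C, electrochemiluminescent read-out. RNase H: 0.16 nM 3′-fluorescein/5′-DABCYL RNA/DNA hybrid with 7.5 nM enzyme, 30 min at room temperature, EDTA quench, FRET fluorescence.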

[5] = target: Human immunodeficiency virus type 1 integrase (Human immunodeficiency virus 1) (UniProt Q7ZJM1); experiment: Selectivity for inhibition of HIV1 recombinant integrase strand transfer activity over 3'-end processing
Human immunodeficiency virus type 1 integrase (Human immunodeficiency virus 1), sequence (Q7ZJM1 as listed by the source): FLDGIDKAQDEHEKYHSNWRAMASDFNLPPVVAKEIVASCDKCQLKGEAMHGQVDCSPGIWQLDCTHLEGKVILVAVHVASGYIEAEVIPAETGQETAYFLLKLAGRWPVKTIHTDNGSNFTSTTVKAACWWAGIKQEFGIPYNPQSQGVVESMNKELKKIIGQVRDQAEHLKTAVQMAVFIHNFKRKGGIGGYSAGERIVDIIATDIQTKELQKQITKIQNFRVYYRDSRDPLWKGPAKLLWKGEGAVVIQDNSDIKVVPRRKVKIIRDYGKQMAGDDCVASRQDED

Human immunodeficiency virus type 1 integrase, sequence (Q7ZJM1 whole entry): as the sequence (Q7ZJM1 as listed by the source) above

Question: For COc1c2c(c(O)c3c1C(=O)c1c(cc(O)c(C)c1O)C3=O)-c1c(cc3c(c1O)C(=O)N1CCCNC31)CC2 (centres undefined), which IC50 [1] is on record?
Answer: 56 µM

Question: And the IC50 [2]?
Answer: 7.16 µM

Question: Which results are given for COc1c2c(c(O)c3c1C(=O)c1c(cc(O)c(C)c1O)C3=O)-c1c(cc3c(c1O)C(=O)N1c4ccccc4CNC31)CC2 (centres undefined)?
Answer: IC50 [1]: 108 µM; IC50 [2]: 0.78 µM; Ratio IC50 [3]: 100

Question: What does the source list for COc1c2c(c(O)c3c1C(=O)c1c(cc(O)c(C)c1O)C3=O)-c1c(cc(/C=N/Nc3ccc([N+](=O)[O-])cc3)c(C(=O)O)c1O)CC2?
Answer: IC50 [1]: 2.2 µM; IC50 [2]: 14 µM

Question: Which IC50 [1] does the source give for CCCn1ncc2cc3c(c(O)c2c1=O)-c1c(O)c2c(c(OC)c1CC3)C(=O)c1c(cc(O)c(C)c1O)C2=O here?
Answer: 6.34 µM

Question: And the IC50 [2]?
Answer: 8.96 µM

Question: Which IC50 [1] does the source give for COc1c2c(c(OCc3ccccc3)c3c1C(=O)c1c(cc(OCc4ccccc4)c(C)c1OCc1ccccc1)C3=O)-c1c(cc3cnn(CC(=O)O)c(=O)c3c1OCc1ccccc1)CC2 here?
Answer: 106 µM

Question: And the IC50 [2]?
Answer: 22.4 µM

Question: For COc1c2c(c(O)c3c1C(=O)c1c(cc(O)c(C)c1O)C3=O)-c1c(cc(/C=N/NC(C)(C)C)c(C(=O)O)c1O)CC2, which IC50 [1] is on record?
Answer: 122 µM

Question: What about the IC50 [2] of the same molecule?
Answer: 0.69 µM

Question: What about the Ratio IC50 [3] of the same molecule?
Answer: > 100

Question: What does the source list for CCOC(=O)Cn1ncc2cc3c(c(O)c2c1=O)-c1c(O)c2c(c(OC)c1CC3)C(=O)c1c(cc(O)c(C)c1O)C2=O?
Answer: IC50 [1]: 2.67 µM; IC50 [2]: 2.11 µM

Question: Which results are given for COc1c2c(c(O)c3c1C(=O)c1c(cc(O)c(C)c1O)C3=O)-c1c(cc3c(c1O)C(=O)N1c4ccccc4SC31)CC2 (centres undefined)?
Answer: IC50 [1]: 96 µM; IC50 [2]: 0.31 µM; Ratio IC50 [3]: 10; Ratio IC50 [4]: 100

Question: What does the source list for CCCn1ncc2cc3c(c(O)c2c1=O)-c1c(O)c2c(c(OC)c1CC3)C(=O)c1c(cc(OC(=O)OC)c(C)c1OC(C)=O)C2=O?
Answer: IC50 [1]: > 333 µM; IC50 [2]: 8.98 µM

Question: What does the source list for COc1c2c(c(O)c3c1C(=O)c1c(cc(O)c(C)c1O)C3=O)-c1c(cc3cn[nH]c(=O)c3c1O)CC2?
Answer: IC50 [1]: 4.06 µM; IC50 [2]: 4.06 µM

Question: Which IC50 [1] does the source give for COc1c2c(c(O)c3c1C(=O)c1c(cc(O)c(C)c1O)C3=O)-c1c(cc3cnn(-c4ccccc4)c(=O)c3c1O)CC2 here?
Answer: 0.41 µM

Question: And the IC50 [2]?
Answer: 2.58 µM

Question: What about the fold change (FC) [5] of the same molecule?
Answer: 20

Question: And the Ratio IC50 [4]?
Answer: 100

Question: For COc1c2c(c(O)c3c1C(=O)c1c(cc(O)c(C)c1O)C3=O)-c1c(cc(C(=O)O)c(C(=O)O)c1O)CC2, which IC50 [1] is on record?
Answer: 13.2 µM

Question: And the IC50 [2]?
Answer: 3.48 µM

Question: Which results are given for COC(=O)Oc1cc2c(c(O)c1C)C(=O)c1c(OC)c3c(c(O)c1C2=O)-c1c(cc2cnn(-c4ccccc4)c(=O)c2c1O)CC3?
Answer: IC50 [1]: 200 µM; IC50 [2]: 1.43 µM; Ratio IC50 [3]: 100

Question: Which results are given for COc1c2c(c(O)c3c1C(=O)c1c(cc(O)c(C)c1O)C3=O)-c1c(cc(/C=N/NC(=O)c3ccccc3)c(C(=O)O)c1O)CC2?
Answer: IC50 [1]: 14.6 µM; IC50 [2]: 3.1 µM

Question: Which results are given for COc1c2c(c(O)c3c1C(=O)c1c(cc(O)c(C)c1O)C3=O)-c1c(cc3cnn(CCOC(C)=O)c(=O)c3c1O)CC2?
Answer: IC50 [1]: 6.28 µM; IC50 [2]: 8.63 µM

Question: What does the source list for COc1c2c(c(O)c3c1C(=O)c1c(cc(O)c(C)c1O)C3=O)-c1c(cc(/C=N/NC(=N)N)c(C(=O)O)c1O)CC2?
Answer: IC50 [1]: 3.15 µM; IC50 [2]: 5.65 µM

Question: With COc1c2c(c(O)c3c1C(=O)c1c(cc(O)c(C)c1O)C3=O)-c1c(cc3cnn(CC(=O)O)c(=O)c3c1O)CC2 as the molecule, how does the IC50 [1] read?
Answer: 4.62 µM

Question: And the IC50 [2]?
Answer: 10.2 µM

Question: What does the source list for COc1c2c(c(O)c3c1C(=O)c1c(cc(O)c(C)c1O)C3=O)-c1c(cc(/C=N/NS(=O)(=O)c3ccc(C)cc3)c(C(=O)O)c1O)CC2?
Answer: IC50 [1]: 22 µM; IC50 [2]: 5.88 µM

Question: For COc1c2c(c(O)c3c1C(=O)c1c(cc(O)c(C)c1O)C3=O)-c1c(cc3c(c1O)C(=O)N1C(C(=O)O)CSC31)CC2 (centres undefined), which IC50 [1] is on record?
Answer: 20 µM

Question: And the IC50 [2]?
Answer: 15.7 µM

Question: With COc1c2c(c(OC(C)=O)c3c1C(=O)c1c(cc(OC(C)=O)c(C)c1OC(C)=O)C3=O)-c1c(cc3cnn(-c4ccccc4)c(=O)c3c1OC(C)=O)CC2 as the molecule, how does the IC50 [1] read?
Answer: > 333 µM

Question: And the IC50 [2]?
Answer: 3.14 µM

Question: What about the Ratio IC50 [3] of the same molecule?
Answer: 100

Question: For COc1c2c(c(O)c3c1C(=O)c1c(cc(O)c(C)c1O)C3=O)-c1c(cc(/C=N/NC(=O)c3ccccc3O)c(C(=O)O)c1O)CC2, which IC50 [1] is on record?
Answer: 6.09 µM

Question: What about the IC50 [2] of the same molecule?
Answer: 3.54 µM

Question: With COc1c2c(c(O)c3c1C(=O)c1c(cc(O)c(C)c1O)C3=O)-c1c(cc(/C=N/C34CC5CC(CC(C5)C3)C4)c(C(=O)O)c1O)CC2 as the molecule, how does the IC50 [1] read?
Answer: 37 µM

Question: What about the IC50 [2] of the same molecule?
Answer: 9.41 µM

Question: Which IC50 [1] does the source give for COc1c2c(c(O)c3c1C(=O)c1c(cc(O)c(C)c1O)C3=O)-c1c(cc3cnn(C(=N)N)c(=O)c3c1O)CC2 here?
Answer: 3.02 µM

Question: What about the IC50 [2] of the same molecule?
Answer: 5.28 µM

Question: With COc1c2c(c(O)c3c1C(=O)c1c(cc(O)c(C)c1O)C3=O)-c1c(cc3c(c1O)C(=O)N(N(C)C)C3O)CC2 (centres undefined) as the molecule, how does the IC50 [1] read?
Answer: 7.7 µM

Question: And the IC50 [2]?
Answer: 6.97 µM

Question: What does the source list for COc1c2c(c(O)c3c1C(=O)c1c(cc(O)c(C)c1O)C3=O)-c1c(cc(C3NCc4ccccc4N3)c(C(=O)O)c1O)CC2 (centres undefined)?
Answer: IC50 [1]: 40 µM; IC50 [2]: 5.86 µM

Question: With CO/N=C/c1cc2c(c(O)c1C(=O)O)-c1c(O)c3c(c(OC)c1CC2)C(=O)c1c(cc(O)c(C)c1O)C3=O as the molecule, how does the IC50 [1] read?
Answer: 12.5 µM

Question: And the IC50 [2]?
Answer: 10.1 µM

Question: Which results are given for CCCn1ncc2cc3c(c(OC(C)=O)c2c1=O)-c1c(c(OC)c2c(c1OC(C)=O)C(=O)c1cc(OC(C)=O)c(C)c(OC(C)=O)c1C2=O)CC3?
Answer: IC50 [1]: > 333 µM; IC50 [2]: 10.5 µM

Question: What does the source list for COc1c2c(c(O)c3c1C(=O)c1c(cc(O)c(C)c1O)C3=O)-c1c(cc3cnn(-c4ccc(C(=O)O)cc4)c(=O)c3c1O)CC2?
Answer: IC50 [1]: 3.45 µM; IC50 [2]: 9.11 µM
